Assay results as given in article PMC3215871 (Cancer Chemotherapy and Pharmacology, 2011).
Several values for one entry are separate records, joined by “and”; a condition that tells them apart may be missing. Identical values can stand only once. Like-named read-outs stand apart in the source and are kept apart here. Peptide text beside a SMILES is read from it. * marks the point of attachment. Cbz = O=C(OCc1ccccc1)*

Key:
[1] = tested on: glioblastoma cell line; settings: 20 μM EGCG, 20 nM bortezomib; cited from earlier work
[2] = cited from earlier work
[3] = tested on: phospho-β-catenin (Ser33/Ser37/Thr41), GADD34 and ATF3; assay: Western blot of xenograft tumors for proteasome substrate and ER stress markers; format: in vivo, human; settings: 4 h
Summary of the method: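 CWR22 xenograft tumours harvested 4 h after dosing with bortezomib 0.8 mg/kg IV, EGCG 50 mg/kg IV, or EGCG (IV, then bortezomib 2 min later; SC, then bortezomib 30 or 60 min later). Western blots probed for phospho-β-catenin (Ser33/Ser37/Thr41), GADD34 and ATF3, compared with vehicle controls.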

[4] = target: T1, 20S proteasome (Mus musculus, UniProt O55234); assay: 20S proteasome activity in blood, enzymatic assay; format: in vivo, mice; settings: for inhibition at 0.8 mg/kg: mouse
T1 sequence (O55234 60-264): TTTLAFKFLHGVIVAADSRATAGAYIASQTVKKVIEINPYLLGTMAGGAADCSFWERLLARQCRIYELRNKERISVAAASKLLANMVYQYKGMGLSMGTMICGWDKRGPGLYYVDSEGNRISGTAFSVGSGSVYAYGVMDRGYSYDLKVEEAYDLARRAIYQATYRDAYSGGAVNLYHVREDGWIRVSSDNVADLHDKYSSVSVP
Summary of the method: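 20S proteasome activity in blood measured by an enzymatic assay on samples taken 4 h after dosing. Schedules were bortezomib 0.8 mg/kg IV, EGCG 50 mg/kg IV alone, EGCG 50 mg/kg IV then bortezomib 2 min later, or EGCG 50 mg/kg SC then bortezomib 30 or 60 min later. Inhibition expressed relative to vehicle controls.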

[5] = cited from earlier work; for maximal plasma concentration: humans, 800 mg EGCG supplements
[6] = tested on: MM cell lines; settings: 10 nM bortezomib, several MM cell lines; cited from earlier work
[7] = tested on: RPMI-8226 cells; assay: Bortezomib–EGCG combination matrix, ATP luminescence cell viability; format: cell-based, human
[8] = tested on: mouse xenograft models of human MM; settings: cited from earlier work
[9] = target: T2, 20S proteasome (Homo sapiens, UniProt P28074); assay: 20S proteasome activity in xenograft tumors, enzymatic assay; format: in vivo
T2 sequence (P28074 60-263): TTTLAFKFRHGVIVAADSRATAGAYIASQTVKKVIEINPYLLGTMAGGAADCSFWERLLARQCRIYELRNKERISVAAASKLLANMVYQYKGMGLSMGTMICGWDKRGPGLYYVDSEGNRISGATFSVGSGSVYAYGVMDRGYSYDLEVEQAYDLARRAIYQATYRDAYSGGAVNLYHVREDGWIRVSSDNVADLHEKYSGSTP
Summary of the method: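 CWR22 human prostate tumor fragments were implanted subcutaneously by trocar in the flank of male CB-17 SCID mice aged 5–8 weeks. Tumor-bearing mice received an IV dose of the test compound. At 4 h, tumors were collected and 20S proteasome activity was measured by an enzymatic assay. Inhibition is expressed as a mean percentage relative to vehicle-treated controls.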

[10] = Pharmacokinetics of EGCG in mice; format: in vivo; settings: for Cmax: read-out: mean Cmax
Summary of the method: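 Naïve female nude or male CB-17 SCID mice aged 5–8 weeks given EGCG in 0.9% saline: PO 50, IV 50 and 100, or SC 50 mg/kg. Cardiac blood taken under CO2 from 5 min to 48 h; EDTA plasma stabilised 1:1 with ascorbic acid/EDTA, stored at −80°C, assayed by LC/MS/MS. Concentrations at bortezomib dosing times projected from these profiles.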

[11] = tested on: CWR22 human prostate xenograft tumors; assay: In vivo antitumor activity; parameters: species or system mice
Summary of the method: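 Male CB-17 SCID mice aged 5–8 weeks implanted SC in the flank (trocar) with CWR22 fragments; randomised at 150–250 mm3 (n = 9/group). EGCG 50 mg/kg IV or SC BIW for 7 doses; ascorbic acid 40 or 500 mg/kg PO QD for 22 days; vehicle 0.9% saline. Calipers BIW; volume = 0.5 × length × width². TGI from mean volumes versus control on day 22 or 25.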

[12] = cited from earlier work; remark: listed apart in the source
[13] = tested on: RPMI8226 cells; settings: cited from earlier work
[14] = humans, oral dose of 1,250 mg; cited from earlier work
[15] = Pharmacokinetics of ascorbic acid; format: in vivo, mice; settings: for Cmax / Tmax: male, CB-17 SCID, mouse, po
Summary of the method: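 Male CB-17 SCID mice bearing CWR22 tumours (naïve mice also sampled) given ascorbic acid 40 or 500 mg/kg PO in 0.9% saline. Cardiac blood taken at 0.5–6 h into lithium heparin; plasma stabilised 1:1 with 10% metaphosphoric acid, stored at −80°C. LC/MS/MS in negative ion MRM mode (m/z 175.0/114.8).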

[16] = human plasma, within an hour post-dose; cited from earlier work
[17] = iv, read-out: mean 20S proteasome inhibition

In the case of `O=C(O[C@@H]1Cc2c(O)cc(O)cc2O[C@@H]1c1cc(O)c(O)c(O)c1)c1cc(O)c(O)c(O)c1` [EGCG, epigallocatechin gallate], the “effect on proteasome inhibition by bortezomib” value [1] is given as “blocked proteasome inhibition”, the plasma concentration ([2]; 50 mg/kg EGCG administered intragastrically, at 50 min) is given as “approximately 60 nM” and the maximal plasma concentrations ([2]; mice, oral dosing of 50 and 80 mg/kg) is given as 0.06 to 0.28 µM. For the same compound, the “levels of phospho-β-catenin, GADD34, and ATF3” value ([3]; EGCG 50 mg/kg IV on its own) was “does not change levels”, the “inhibition of proteasome activity compared with vehicle controls” value ([4]; blood, EGCG 50 mg/kg IV alone, 4 h (Fig. 4a)) was “No inhibition” and the “EGCG concentration measured clinically” value ([5]; humans taking EGCG supplements) was 0.6 to 3 µM. The maximal plasma concentration ([5]; taken after fasting) was “approximately 3 μM and 1,522 ng/ml”, the maximal plasma concentration ([5]; taken with food) was “approximately 0.6 μM and 294 ng/ml” and the “EGCG concentrations that antagonized the cytotoxic effect of bortezomib” value [6] was ≥ 2.5 µM. For the same compound, the “antagonism of 40 nM bortezomib” value ([7]; EGCG 3.8 μM) was “no antagonism”, the “cytotoxicity of EGCG on its own” value ([7]; EGCG 100 μM) was “cytotoxic” and the “impact on the cytotoxicity of bortezomib” value ([7]; EGCG concentrations of up to 0.4 μM) was “no impact”. The “EGCG concentration required for a substantial shift in the potency of bortezomib” value ([7]; RPMI8226 cell viability) was > 1000 nM, the “effect on the antitumor effects of bortezomib” value ([8]; oral EGCG 25 or 50 mg/kg, bortezomib i.p. 0.5 mg/kg) was “inhibits the antitumor effects” and the “inhibition of proteasome activity compared with vehicle controls” value ([9]; tumor, EGCG 50 mg/kg IV alone, 4 h (Fig. 4a)) was “No inhibition”. The “Projected plasma concentration of EGCG at the time of bortezomib dosing” value (“Projected plasma concentration of EGCG” for short) ([10]; 50 mg/kg IV EGCG, 2 min interval) was 224 µM, the “Projected plasma concentration of EGCG” value ([10]; 50 mg/kg SC EGCG, 30 min interval) was 11 to 16 µM and the “Projected plasma concentration of EGCG” value ([10]; 50 mg/kg SC EGCG, 60 min interval) was 4 to 8 µM. For the same compound, the “time plasma concentration remained higher than 3 μM” value ([10]; IV and SC dosing at 50 mg/kg) was ~2 h, the “maximal EGCG concentration” value ([10]; SC 50 mg/kg) was > 25 µM and the EGCG plasma concentration ([10]; SC 50 mg/kg, 30 min post-dose, first study) was 16.2 µM. The EGCG plasma concentration ([10]; SC 50 mg/kg, 30 min post-dose, second study) was 11.3 µM, the EGCG plasma concentration ([10]; SC 50 mg/kg, 1 h post-dose, first study) was 8.4 µM and the EGCG plasma concentration ([10]; SC 50 mg/kg, 1 h post-dose, second study) was 3.9 µM. The EGCG plasma concentration ([10]; SC 50 mg/kg, 2 h post-dose, first study) was 2.8 µM, the EGCG plasma concentration ([10]; SC 50 mg/kg, 2 h post-dose, second study) was 2.5 µM and the “mean plasma Tmax” value ([10]; SC 50 mg/kg, naïve male CB17 SCID mice, both studies) was 0.083 h. For the same compound, the “plasma levels of EGCG” value ([10]; after IV dosing (50 and 100 mg/kg), within 30 min of dosing) was < 20 µM, the maximal plasma concentration ([10]; oral dosing 50 mg/kg) was < 0.1 µM and the Cmax ([10]; SC 50 mg/kg, naïve male CB17 SCID mice, first study) was 33.7 µM. The Cmax ([10]; SC 50 mg/kg, naïve male CB17 SCID mice, second study) was 26 µM, the “mean plasma Tmax” value ([10]; single oral dose 50 mg/kg, naïve female nude mice) was 0.5 h and the TGI ([11]; EGCG 50 mg/kg IV BIW alone) was −15.3%. It also gave a TGI ([11]; EGCG 50 mg/kg SC BIW single agent) of 3.6%.
For `CC(C)C[C@@H](C=O)NC(=O)[C@H](CC(C)C)NC(=O)[C@H](CC(C)C)NC(=O)OCc1ccccc1` [MG-132] (Cbz-Leu-Leu-Leu-aldehyde), the “effect of EGCG on the proteasome inhibitor” value [12] is listed as “has no effect”.
For `CC(C)C[C@H](NC(=O)[C@H](CC(C)C)NC(=O)[C@H](CC(C)C)NC(=O)OCc1ccccc1)B(O)O` [MG-262], the “effect of EGCG on the proteasome inhibitor” value [12] is given as “antagonizes”.
For `O=C1O[C@H]([C@@H](O)CO)C(O)=C1O` [ascorbic acid], the “antagonism of the activity of bortezomib” value ([13]; 30 μM ascorbic acid, 5 and 10 nM bortezomib) is given as “partially antagonized”, the “antagonism of the activity of bortezomib” value ([13]; 250 μM ascorbic acid, 5–10 nM bortezomib) is given as “nearly complete antagonism” and the maximal concentrations [14] is given as “approximately 150 μM”. It also gave a Cmax ([15]; plasma, 40 mg/kg) of 72.8 µM, a Tmax ([15]; plasma, 40 mg/kg) of 4 h and a Cmax ([15]; plasma, 500 mg/kg) of 193 µM. For the same compound, the Tmax ([15]; plasma, 500 mg/kg) was 2 h, the “time elevated plasma level above endogenous is maintained” value ([15]; oral dosing 40 and 500 mg/kg) was “at least 6 h” and the “levels of endogenous ascorbic acid” value ([15]; plasma, naïve or CWR22 tumor-bearing male CB-17 SCID mice) was 48.3 to 59.2 µM. The “effect on the antitumor effects of bortezomib” value ([8]; oral vitamin C 40 mg/kg/day, bortezomib IV 0.1 mg/kg) was “inhibits the antitumor effects”, the TGI ([11]; ascorbic acid 40 mg/kg PO QD alone) was −24.4% and the TGI ([11]; ascorbic acid 500 mg/kg PO QD alone) was −15.5%.
In the case of `CC(C)C[C@H](NC(=O)[C@H](Cc1ccccc1)NC(=O)c1cnccn1)B(O)O` [bortezomib, reference compound], the “effect of EGCG on the proteasome inhibitor” value [12] is listed as “antagonizes”, the “levels of phospho-β-catenin, GADD34, and ATF3 compared with vehicle controls” value ([3]; bortezomib 0.8 mg/kg IV) is listed as “elevated levels” and the inhibition at 0.8 mg/kg [4, 17] is listed as 44%. For the same compound, the inhibition at 0.8 mg/kg ([4]; read-out: mean proteasome inhibition) was 59%, the “drop of plasma concentrations” value [16] was “more than 10 fold” and the “increase in the IC50 of bortezomib” value ([7]; 3.8 μM EGCG versus no EGCG) was 2.5 fold. It also gave an IC50 ([7]; read-out: Btz IC50, RPMI-8226 cells, 48 h, EGCG 425 nM (0.4 μM)) of 7 nM, an inhibition at 0.8 mg/kg [9, 17] of 52% and a TGI ([11]; bortezomib 0.8 mg/kg IV BIW alone, vitamin C study (Fig. 5b)) of 62.8%. For the same compound, the TGI ([11]; bortezomib 0.8 mg/kg IV BIW single agent, across EGCG studies, versus control) was 53.9–58.9%.
For `Cc1c(O)cccc1C(=O)N[C@@H](CSc1ccccc1)[C@H](O)CN1C[C@H]2CCCC[C@H]2C[C@H]1C(=O)NC(C)(C)C` [nelfinavir], the “effect of EGCG on the proteasome inhibitor” value [12] is given as “has no effect”.
